According to paper PMC9884082 (Journal of Medicinal Chemistry, 2023):
Where “and” joins values, the source holds several entries; their conditions need not be identical. Equal entries are not always repeated. Entries after “also recorded” stand apart in the source; their conditions may differ. One block for each molecule: values may come before it.

Assays:
[1] = system: CD133+/CXCR4+ (Dual Hi) HT-29 xenografts; test: Dual Hi HT-29 xenograft after FUOX enrichment, oral G2C or IP G2.2; format: in vivo, NCr nude mice; details: for tumor growth compared to vehicle: experiment 2, G2.2 100 mg/kg IP 3 times/week, G2C 100 mg/kg PO 5 times/week, 3 weeks
Method in brief: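 1 × 10⁵ CD133⁺/CXCR4⁺ HT-29 cells were injected subcutaneously into NCr nude mice. Palpable tumors received 50 mg/kg 5-FU plus 5 mg/kg oxaliplatin IP weekly for 3 weeks. Mice were randomized to vehicle or test compound 100 mg/kg PO 5 times/week for 3 weeks, or, in a second experiment, parent 100 mg/kg IP 3 times/week. Xenograft single cells were assessed for 1–3° spheroids. CD133/CXCR4/LGR5 cells were quantified by flow cytometry (30 min staining, 4 °C).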

HT-29 xenografts = test: HT-29 xenograft after FUOX enrichment, IP G2C, FUOX or G2C+FUOX; format: in vivo, NCr nude mice
Method in brief: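 1 × 10⁶ unsorted HT-29 cells were injected subcutaneously into NCr nude mice. Palpable tumors received 25 mg/kg 5-fluorouracil plus 2 mg/kg oxaliplatin IP weekly for 3 weeks. Mice were randomized to vehicle, test compound 50 mg/kg IP three times/week (8 doses), continued 5-FU/oxaliplatin, or both. Tumor volume was followed to sacrifice (n = 2/group) and compared with vehicle.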

[2] = system: intestinal crypt-derived organoids; test: Ex vivo intestinal crypt-derived organoids from treated mice; format: in vivo
[3] = system: pooled normal human plasma; test: Human plasma clotting time; format: biochemical; details: ∼34 to ∼68 s
Method in brief: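 APTT was run in a fibrometer by one-stage recalcification. Test compound was mixed with citrated pooled normal human plasma and prewarmed APTT reagent (ellagic acid). After 4 min at 37 °C, clotting was started with prewarmed 25 mM CaCl₂ and time to clot recorded. A quadratic trend line fitted to the data gave the concentration doubling clotting time.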

[4] = Mouse tail bleeding study; format: in vivo, wild-type ICR mice; details: IV; NSGMs 1–100 mg/kg, enoxaparin 224 μg/kg
HT-29 monolayer culture = test: Cell proliferation; format: cell-based, human; details: MTT, 60-72 h
Method in brief: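 HT-29 cells kept as monolayers in DMEM:F-12 with 10% FBS and 1% penicillin/streptomycin, passaged before 70% confluence. About 2.5 × 10³ cells/well were incubated overnight (37 °C, 5% CO₂), then exposed to test compound for 60–72 h. MTT (5 mg/mL stock in PBS) was added for 2–3 h and crystals dissolved in DMSO. A590 was read and growth expressed as percent of vehicle; ≥3 replicates.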

[5] = system: colon cancer cell line HT-29 spheroids; test: Spheroid inhibition assay; format: cell-based, human
Method in brief: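 HT-29 cells (≤6 passages) were seeded at 100–300 cells/well in low-adhesion plates. Medium was stem cell medium: DMEM:F12 with B27, 20 ng/mL EGF and 10 ng/mL FGF. After brief incubation, vehicle or test compound was added. After 3–7 days, spheroids of 50–150 μm were counted by phase-contrast microscopy as percent of vehicle. IC50 came from normalized sigmoidal regression; ≥3 replicates.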

colon xenografts = details: cited from earlier work
[6] = HT-29 spheroids, relative to G2.2

Molecule: CC(C)CCC[C@@H](C)[C@H]1CC[C@H]2[C@@H]3CC=C4C[C@@H](OCCOc5cc(-c6oc7cc(OS(=O)(=O)[O-])cc(OCCCOc8cc(OS(=O)(=O)[O-])cc9oc(-c%10ccc(OS(=O)(=O)[O-])c(OS(=O)(=O)[O-])c%10)c(OS(=O)(=O)[O-])c(=O)c89)c7c(=O)c6OS(=O)(=O)[O-])ccc5OS(=O)(=O)[O-])CC[C@]4(C)[C@H]3CC[C@]12C.[Na+].[Na+].[Na+].[Na+].[Na+].[Na+].[Na+] [G2C, Sodium 4-(5-(3-((2-(3-(2-(((8S,9S,10R,13R,14S,17R)-10,13-Dimethyl-17-((R)-6-methylheptan-2-yl)-2,3,4,7,8,9,10,11,12,13,14,15,16,17-tetradecahydro-1H-cyclopenta[a]phenanthren-3-yl)oxy)ethoxy)-4-(sulfonatooxy)phenyl)-4-oxo-3,7-bis(sulfonatooxy)-4H-chromen-5-yl)oxy)propoxy)-4-oxo-3,7-bis(sulfonatooxy)-4H-chromen-2-yl)-1,2-phenylene Bis(sulfate)]
- animal weight ([1]; daily oral G2C): did not lose weight
- bleeding at the site of injection or in organs ([1]; daily oral G2C): no obvious sign of major bleeding
- 3° spheroid formation from xenograft-derived cells ([1]; experiment 1, G2C 100 mg/kg PO): significantly inhibited
- Dual Hi cell-induced tumor growth ([1]; experiment 1, G2C 100 mg/kg PO 5 times/week for 3 weeks): significantly inhibited Dual Hi cell-induced tumor growth
- tumor growth compared to vehicle [1]: seemed to reduce tumor growth; also recorded: higher growth inhibition
- proportion of CD133+/CXCR4+ (Dual Hi) and LGR5 cells in xenografts ([1]; flow cytometry, oral G2C): significantly lower
- blood chemistry compared to vehicle ([1]; oral G2C): did not produce any significant change in blood chemistry
- inhibition of xenografts compared to vehicle (HT-29 xenografts; G2C 50 mg/kg IP (Figure 6B)): 30%
- animal weight (HT-29 xenografts; G2C 50 mg/kg IP alone or with FUOX): no significant change in animal weight
- expression of DCAMKL1 and BMI-1 in xenograft lysate (HT-29 xenografts; Western blots): inhibition in the expression of DCAMKL1 (CSC marker) and BMI-1 (self-renewal marker)
- 3 and 4° spheroid formation from xenograft-derived cells (HT-29 xenografts; ex vivo in CSC media, compared to vehicle): significant inhibition of self-renewing CSCs
- ex vivo growth of organoids derived from intestinal crypts ([2]; after IP G2C 50 mg/kg alone or with FUOX): did not inhibit ex vivo growth of organoids derived from intestinal crypts
- intestinal crypt-derived organoid growth ([2]; after oral G2C 100 mg/kg 5 times/week for 3 weeks): did not reduce intestinal crypt-derived organoid growths
- concentration required for 2-fold increase in APTT [3]: ~300 µM
- blood loss, tail bleeding [4]: did not exhibit much tail bleeding phenotype
- cytotoxicity under monolayer conditions (HT-29 monolayer culture): significantly cytotoxic at ∼100 μM

Molecule: O=c1cc(-c2ccc(OS(=O)(=O)[O-])cc2)oc2cc(OS(=O)(=O)[O-])cc(OCC3CCC(COc4cc(OS(=O)(=O)[O-])cc5oc(-c6ccc(OS(=O)(=O)[O-])cc6)cc(=O)c45)CC3)c12.[Na+].[Na+].[Na+].[Na+] (stereo not drawn) [MAD1, Sodium 4-Oxo-5-((4-(((4-oxo-7-(sulfonatooxy)-2-(4-(sulfonatooxy)phenyl)-4H-chromen-5-yl)oxy)methyl)cyclohexyl)methoxy)-2-(4-(sulfonatooxy)phenyl)-4H-chromen-7-yl Sulfate]
- cytotoxicity under monolayer conditions (HT-29 monolayer culture): did not display significant cytotoxicity
- fold weaker than G2.2 (spheroid potency) [5, 6]: about 1.6 fold
- fold lower potency than MQD1 ([5]; eight (MQD1) to four (MAD1) sulfate groups): 11.4 fold

Molecule: O=c1c(OS(=O)(=O)[O-])c(-c2ccc(OS(=O)(=O)[O-])c(OS(=O)(=O)[O-])c2)oc2cc(OS(=O)(=O)[O-])cc(OCCCOc3cc(OS(=O)(=O)[O-])cc4oc(-c5ccc(OS(=O)(=O)[O-])c(OS(=O)(=O)[O-])c5)c(OS(=O)(=O)[O-])c(=O)c34)c12.[Na+].[Na+].[Na+].[Na+].[Na+].[Na+].[Na+].[Na+] [G2.2, Sodium 4-(5-(3-((2-(3,4-Bis(sulfonatooxy)phenyl)-4-oxo-3,7-bis(sulfonatooxy)-4H-chromen-5-yl)oxy)propoxy)-4-oxo-3,7-bis(sulfonatooxy)-4H-chromen-2-yl)-1,2-phenylene Bis(sulfate)]
- tumor growth compared to vehicle [1]: seemed to reduce tumor growth
- concentration required for 2-fold increase in APTT [3]: 900 µM
- expression of BMI-1 (CSC self-renewal marker) (colon xenografts): significant reduction in the expression of BMI-1
- expression of colon CSC markers (colon xenografts): inhibited the expression of CD133^+, CXCR4^+, DCAMLK1, and/or LGR5 markers
- growth of colon xenografts and toxicity (colon xenografts; parenterally administered): inhibits the growth of colon xenografts without any toxicity to vital organs or bleeding consequences

Second part, led by results:

- concentration required for 2-fold increase in APTT [3]: ~37 µM
Molecule: CC(C)CCC[C@@H](C)[C@H]1CC[C@H]2[C@@H]3CC=C4C[C@@H](OCCCCCCCCOc5cc(-c6oc7cc(OS(=O)(=O)[O-])cc(OCCCOc8cc(OS(=O)(=O)[O-])cc9oc(-c%10ccc(OS(=O)(=O)[O-])c(OS(=O)(=O)[O-])c%10)c(OS(=O)(=O)[O-])c(=O)c89)c7c(=O)c6OS(=O)(=O)[O-])ccc5OS(=O)(=O)[O-])CC[C@]4(C)[C@H]3CC[C@]12C.[Na+].[Na+].[Na+].[Na+].[Na+].[Na+].[Na+] [G8C, Sodium 4-(5-(3-((2-(3-((8-(((8S,9S,10R,13R,14S,17R)-10,13-Dimethyl-17-((R)-6-methylheptan-2-yl)-2,3,4,7,8,9,10,11,12,13,14,15,16,17-tetradecahydro-1H-cyclopenta[a]phenanthren-3-yl)oxy)octyl)oxy)-4-(sulfonatooxy)phenyl)-4-oxo-3,7-bis(sulfonatooxy)-4H-chromen-5-yl)oxy)propoxy)-4-oxo-3,7-bis(sulfonatooxy)-4H-chromen-2-yl)-1,2-phenylene Bis(sulfate)]
- blood loss, tail bleeding [4]: did not exhibit much tail bleeding phenotype
- cytotoxicity under monolayer conditions (HT-29 monolayer culture): significantly cytotoxic at ∼100 μM

- concentration required for 2-fold increase in APTT [3]: 3 µM
- blood loss, tail bleeding [4]: significantly higher blood loss
Molecule: enoxaparin [reference compound]

- fold better than G2.2 (spheroid potency, IC50 gain) [5, 6]: 1.7 fold
Molecule: O=c1c(OS(=O)(=O)[O-])c(-c2ccc(OS(=O)(=O)[O-])cc2OS(=O)(=O)[O-])oc2cc(OS(=O)(=O)[O-])cc(OCC3CCC(COc4cc(OS(=O)(=O)[O-])cc5oc(-c6ccc(OS(=O)(=O)[O-])cc6OS(=O)(=O)[O-])c(OS(=O)(=O)[O-])c(=O)c45)CC3)c12.[Na+].[Na+].[Na+].[Na+].[Na+].[Na+].[Na+].[Na+] (stereo not drawn) [MMD1, Sodium 4-(5-((4-(((2-(2,4-Bis(sulfonatooxy)phenyl)-4-oxo-3,7-bis(sulfonatooxy)-4H-chromen-5-yl)oxy)methyl)cyclohexyl)methoxy)-4-oxo-3,7-bis(sulfonatooxy)-4H-chromen-2-yl)-1,3-phenylene Bis(sulfate)]
- cytotoxicity under monolayer conditions (HT-29 monolayer culture): did not display significant cytotoxicity

- fold better than G2.2 (spheroid potency, IC50 gain) [5, 6]: 7.3 fold and ~9 fold
Molecule: O=c1c(OS(=O)(=O)[O-])c(-c2ccc(OS(=O)(=O)[O-])c(OS(=O)(=O)[O-])c2)oc2cc(OS(=O)(=O)[O-])cc(OCC3CCC(COc4cc(OS(=O)(=O)[O-])cc5oc(-c6ccc(OS(=O)(=O)[O-])c(OS(=O)(=O)[O-])c6)c(OS(=O)(=O)[O-])c(=O)c45)CC3)c12.[Na+].[Na+].[Na+].[Na+].[Na+].[Na+].[Na+].[Na+] (stereo not drawn) [MQD1, Sodium 4-(5-((4-(((2-(3,4-Bis(sulfonatooxy)phenyl)-4-oxo-3,7-bis(sulfonatooxy)-4H-chromen-5-yl)oxy)methyl)cyclohexyl)methoxy)-4-oxo-3,7-bis(sulfonatooxy)-4H-chromen-2-yl)-1,2-phenylene Bis(sulfate)]
- cytotoxicity under monolayer conditions (HT-29 monolayer culture): did not display significant cytotoxicity
